According to ChEMBL document CHEMBL3580657, “Design and Evaluation of 3-(Benzylthio)benzamide Derivatives as Potent and Selective SIRT2 Inhibitors” (ACS Med Chem Lett, 2015):
Calls of active or inactive are those of the source. The calls are words filed in the database; no cut-off is given here.

Key:
[1] = biological target: T1, NAD-dependent protein deacetylase sirtuin-2 (Homo sapiens) (UniProt Q8IXJ6); assay: Inhibition of SIRT2 (unknown origin) at 10 uM by Flour-de-Lys fluorescent biochemical assay
T1 sequence (whole entry): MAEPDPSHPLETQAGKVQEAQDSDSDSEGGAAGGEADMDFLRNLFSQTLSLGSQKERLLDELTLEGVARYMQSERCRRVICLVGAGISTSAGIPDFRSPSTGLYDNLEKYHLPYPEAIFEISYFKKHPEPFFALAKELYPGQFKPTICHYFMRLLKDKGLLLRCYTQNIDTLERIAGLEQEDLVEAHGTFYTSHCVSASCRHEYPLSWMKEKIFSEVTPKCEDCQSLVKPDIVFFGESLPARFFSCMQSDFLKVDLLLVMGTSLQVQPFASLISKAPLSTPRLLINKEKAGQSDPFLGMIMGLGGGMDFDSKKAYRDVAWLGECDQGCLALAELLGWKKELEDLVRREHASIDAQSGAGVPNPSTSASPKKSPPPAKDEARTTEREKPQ
Procedure, shortened: (§1)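 Biochemical sirtuin deacetylation assays (SIRT1, SIRT2, SIRT3) run as in earlier work. Single 10 μM dose in triplicate. Primary screen was SIRT2, with SIRT1 and SIRT3 as counter-screens. A reference compound was included with each assay.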

[2] = biological target: T2, NAD-dependent protein deacetylase sirtuin-2 (Homo sapiens, UniProt Q8IXJ6); assay: Inhibition of SIRT2 (unknown origin) by Flour-de-Lys fluorescent biochemical assay
T2 sequence (Q8IXJ6 whole entry): T1 sequence (whole entry)

[3] = biological target: T3, NAD-dependent protein deacetylase sirtuin-1 (Homo sapiens) (UniProt Q96EB6); assay: Inhibition of SIRT1 (unknown origin) at 10 uM by Flour-de-Lys fluorescent biochemical assay; procedure, shortened: as §1
T3 sequence (whole entry): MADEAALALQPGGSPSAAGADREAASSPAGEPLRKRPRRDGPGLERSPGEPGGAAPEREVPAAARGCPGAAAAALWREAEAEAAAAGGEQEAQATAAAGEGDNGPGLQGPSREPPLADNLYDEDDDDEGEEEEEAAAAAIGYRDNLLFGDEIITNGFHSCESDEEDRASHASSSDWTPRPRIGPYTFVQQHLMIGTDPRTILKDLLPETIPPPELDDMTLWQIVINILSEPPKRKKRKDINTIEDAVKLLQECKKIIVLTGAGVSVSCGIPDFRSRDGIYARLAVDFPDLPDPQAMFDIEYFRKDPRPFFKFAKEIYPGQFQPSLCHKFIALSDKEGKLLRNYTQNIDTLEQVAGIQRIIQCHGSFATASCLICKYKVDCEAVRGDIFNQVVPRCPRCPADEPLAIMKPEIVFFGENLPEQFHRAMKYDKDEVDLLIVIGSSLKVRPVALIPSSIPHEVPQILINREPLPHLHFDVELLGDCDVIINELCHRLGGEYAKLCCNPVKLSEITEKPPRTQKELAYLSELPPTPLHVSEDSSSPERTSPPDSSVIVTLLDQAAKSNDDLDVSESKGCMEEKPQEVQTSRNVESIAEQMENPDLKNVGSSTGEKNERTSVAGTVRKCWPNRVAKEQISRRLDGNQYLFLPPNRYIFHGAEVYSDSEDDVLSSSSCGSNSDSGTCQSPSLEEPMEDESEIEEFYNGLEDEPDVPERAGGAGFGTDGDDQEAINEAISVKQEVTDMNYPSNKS

[4] = biological target: T4, NAD-dependent protein deacetylase sirtuin-3, mitochondrial (Homo sapiens) (UniProt Q9NTG7); assay: Inhibition of SIRT3 (unknown origin) at 10 uM by Flour-de-Lys fluorescent biochemical assay; procedure, shortened: as §1
T4 sequence (whole entry): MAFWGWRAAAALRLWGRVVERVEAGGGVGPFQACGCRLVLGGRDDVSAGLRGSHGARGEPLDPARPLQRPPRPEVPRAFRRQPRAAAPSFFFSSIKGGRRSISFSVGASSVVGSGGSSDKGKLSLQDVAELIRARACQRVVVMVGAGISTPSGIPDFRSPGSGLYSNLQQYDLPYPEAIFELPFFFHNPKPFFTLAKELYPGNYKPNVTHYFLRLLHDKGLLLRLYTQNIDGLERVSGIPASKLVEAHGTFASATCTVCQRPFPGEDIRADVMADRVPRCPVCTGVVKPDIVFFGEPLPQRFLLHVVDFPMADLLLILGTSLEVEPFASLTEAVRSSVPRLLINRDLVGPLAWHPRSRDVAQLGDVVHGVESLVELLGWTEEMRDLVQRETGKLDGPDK

[5] = biological target: T5, NAD-dependent protein deacetylase sirtuin-2 (Rattus norvegicus) (UniProt Q5RJQ4); assay: Inhibition of SIRT2 in rat ST14A cells assessed as increase in alpha-tubulin K40 acetylation at 0.5 to 50 uM incubated for 6 hrs by SDS-PAGE and Western blotting method; assay type: cell-based
T5 sequence (whole entry): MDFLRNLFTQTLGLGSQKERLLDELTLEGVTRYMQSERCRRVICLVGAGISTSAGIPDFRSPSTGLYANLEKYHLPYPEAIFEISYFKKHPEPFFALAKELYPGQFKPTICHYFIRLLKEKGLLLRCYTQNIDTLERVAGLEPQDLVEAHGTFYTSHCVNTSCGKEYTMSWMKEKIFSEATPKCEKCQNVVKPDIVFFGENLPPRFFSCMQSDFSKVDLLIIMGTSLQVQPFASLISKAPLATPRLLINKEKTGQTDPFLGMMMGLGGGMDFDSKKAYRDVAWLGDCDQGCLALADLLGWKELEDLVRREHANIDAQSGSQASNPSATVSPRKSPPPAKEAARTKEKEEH
Procedure, shortened: (§2)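 Cells were treated with compound for 6 h across 0.5–50 μM. Extracts were resolved by SDS-PAGE and immunoblotted with an antibody to acetyl-K40 α-tubulin, with GAPDH as loading control. In ST14A, signal was normalized to GAPDH and quantified from blots.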

[6] = biological target: T5, NAD-dependent protein deacetylase sirtuin-2 (Rattus norvegicus); assay: Inhibition of SIRT2 in rat PC12 cells expressing inducible HD103Q-EGFP fusion fragment of huntingtin mutant assessed as reduction in number and size of fluorescent polyQ inclusions at 5 uM treated simultaneously with 2.5 uM ecdysone-inducible gene inducer muristerone A for 24 hrs by fluorescence microscopy; assay type: cell-based; settings: PC-12
Procedure, shortened: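 PC12 cells carrying inducible HD103Q-EGFP huntingtin fragment were induced with 2.5 μM muristerone A for 24 h, simultaneous with compound at 25, 10 or 5 μM. PolyQ aggregation was scored by epifluorescence microscopy as number and size of fluorescent inclusions.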

[7] = biological target: T5, NAD-dependent protein deacetylase sirtuin-2 (Rattus norvegicus); assay: Inhibition of SIRT2 in rat ST14A cells assessed as increase in alpha-tubulin K40 acetylation at 25 uM incubated for 6 hrs by SDS-PAGE and Western blotting method; assay type: cell-based; procedure, shortened: as §2
[8] = Toxicity in rat PC12 cells expressing inducible HD103Q-EGFP fusion fragment of huntingtin mutant assessed as effect on cell density at 5 uM by phase contrast microscopy; assay type: cell-based; settings: pc-12, 5 µM

Compound | inhibition [1] [%] | IC50 ([2]; read-out: IC50) [µM] | inhibition [3] [%] | inhibition [4] [%] | further results
CS(=O)(=O)c1ccc(NC(=O)c2cccc(S(=O)(=O)Cc3ccc(Cl)cc3)c2)cc1 | 17 |  |  |  | 
N#Cc1ccc(NC(=O)c2cccc(SCc3ccc(Cl)cc3)c2)cc1 | 81 | 2.9 | 8 | 0 | 
COc1ccc(CS(=O)(=O)c2cccc(C(=O)Nc3ccc(C#N)cc3)c2)cc1 | 50 | 6.7 | 3 | 0 | 
O=C(Nc1ccc(Cl)nn1)c1cccc(S(=O)(=O)Cc2ccc(Cl)cc2)c1 | 0 |  |  |  | 
N#Cc1ccc(NC(=O)c2cccc([S+]([O-])Cc3ccc(Cl)cc3)c2)cc1 (stereo not drawn) | 47 | 7.1 | 12 | 11 | 
CC(=O)c1ccc(NC(=O)c2cccc(S(=O)(=O)Cc3ccc(Cl)cc3)c2)cc1 | 23 |  |  |  | 
N#Cc1ccc(NC(=O)c2cccc(S(=O)(=O)Nc3ccc(Cl)cn3)c2)cc1 |  |  |  |  | IC50 [2]: Not Active
CSc1ccc(CSc2cccc(C(=O)Nc3ccc(C#N)cc3)c2)cc1 | 83 | 2.4 | 3 | 0 | inhibition [6]: Active; inhibition [7]: Active; Activity [8]: Non-toxic
COc1ccc(C[S+]([O-])c2cccc(C(=O)Nc3ccc(C#N)cc3)c2)cc1 (stereo not drawn) | 21 |  |  |  | 
O=C(Nc1ccc(Br)cc1)c1cccc(S(=O)(=O)Cc2ccc(Cl)cc2)c1 | 0 |  |  |  | 
O=C(Nc1ccc(Cl)cc1)c1cccc(S(=O)(=O)Cc2ccc(Cl)cc2)c1 | 0 |  |  |  | 

Further lines, with some results ahead:

inhibition [1] [%] | IC50 ([2]; read-out: IC50) [µM] | inhibition [3] [%] | inhibition [4] [%] | Compound | further results
24 |  |  |  | C[S+]([O-])c1ccc(NC(=O)c2cccc([S+]([O-])Cc3ccc(Cl)cc3)c2)cc1 (stereo not drawn) | 
40 | 4.7 | 0 | 0 | N#Cc1ccc(NC(=O)c2cccc(S(=O)(=O)Cc3ccc(Cl)cc3)c2)cc1 | 
2 |  |  |  | O=C(Nc1ccc(Cl)cn1)c1cccc(S(=O)(=O)Cc2ccc(Cl)cc2)c1 | 
60 | 8.4 | 10 | 8 | C[S+]([O-])c1ccc(NC(=O)c2cccc(SCc3ccc(Cl)cc3)c2)cc1 (stereo not drawn) | inhibition [5]: Dose-dependent effect
18 |  |  |  | CS(=O)(=O)c1ccc(NC(=O)c2cccc([S+]([O-])Cc3ccc(Cl)cc3)c2)cc1 (stereo not drawn) | 
